In ChEMBL document CHEMBL2157976, “Design, synthesis and biological activities of sorafenib derivatives as antitumor agents” (Bioorg Med Chem Lett, 2012):
Activity calls are given as the source filed them. The calls are words filed in the database; no cut-off is given here.

Tests used:
MDA-MB-231 = assay: Cytotoxicity against human MDA-MB-231 cells after 48 hrs by MTT assay; assay type: functional, cell-based; conditions: MDA-MB-231, 48 h
Summary of the method: (§1)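 All three human tumour lines were screened in parallel by MTT colorimetric viability assay, with sorafenib as positive control. Antiproliferative potency was expressed as IC50.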

PC-3 = assay: Cytotoxicity against human PC3 cells after 48 hrs by MTT assay; assay type: functional, cell-based; conditions: PC-3, 48 h; summary of the method: as §1
HCT-116 = assay: Cytotoxicity against human HCT116 cells after 48 hrs by MTT assay; assay type: functional, cell-based; conditions: HCT-116, 48 h; summary of the method: as §1
Aorta = assay: Antiangiogenic activity in Sprague-Dawley rat aortic ring assessed as inhibition of blood vessel formation at 0.1 uM after 6 days by inverted microscopic analysis; assay type: functional, tissue-based
Summary of the method: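 Sprague-Dawley rat aortic segments were embedded in wells coated with growth factor-reduced Matrigel. They were cultured for 6 d with or without compound, and untreated wells served as control. Microvessel sprouting from the segments was scored.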

Row | Structure (SMILES) | IC50 (MDA-MB-231) [µM] | IC50 (PC-3) [µM] | IC50 (HCT-116) [µM] | inhibition (Aorta)
1 | CC(C)NC(=O)c1cc(Oc2cccc(NC(=S)Nc3ccc(OC(F)(F)F)cc3)c2)ccn1 | > 100 | 11.8 | 18.1 | 
2 | O=C(NC1CC1)c1cc(Oc2cccc(NC(=S)Nc3ccc(Cl)c(C(F)(F)F)c3)c2)ccn1 | 21.2 | 6.8 | 9.3 | 
3 | CNC(=O)c1cc(Oc2cccc(NC(=S)Nc3ccc(Cl)c(C(F)(F)F)c3)c2)ccn1 | 35.7 | 16.1 | 15.1 | 
4 | CNC(=O)c1cc(Oc2cccc(NC(=S)Nc3ccc(F)c(F)c3)c2)ccn1 | > 100 | 33.1 | 30.3 | 
5 | O=C(c1cc(Oc2cccc(NC(=S)Nc3ccc(F)c(F)c3)c2)ccn1)N1CCCC1 | > 100 | 45.6 | 52 | 
6 | CCNC(=O)c1cc(Oc2cccc(NC(=S)Nc3cccc(C(F)(F)F)c3)c2)ccn1 | 53.1 | 18.3 | 19.4 | 
7 | CCNC(=O)c1cc(Oc2cccc(NC(=S)Nc3ccc(Cl)c(C(F)(F)F)c3)c2)ccn1 | 22.1 | 8.5 | 6.9 | Active
8 | O=C(c1cc(Oc2cccc(NC(=S)Nc3ccc(OC(F)(F)F)cc3)c2)ccn1)N1CCCC1 | 37.8 | 34.1 | 17.8 | 
9 | CNC(=O)c1cc(Oc2cccc(NC(=S)Nc3ccc(Cl)cc3)c2)ccn1 | > 100 | 24.1 | 39.4 | 
10 | O=C(NC1CCCCC1)c1cc(Oc2cccc(NC(=S)Nc3ccc(F)c(F)c3)c2)ccn1 | > 100 | 8.1 | 8.9 | Active
11 | O=C(NC1CCCCC1)c1cc(Oc2cccc(NC(=S)Nc3cccc(C(F)(F)F)c3)c2)ccn1 | > 100 | 16.8 | 8.4 | 
12 | O=C(NCc1ccccc1)c1cc(Oc2cccc(NC(=S)Nc3ccc(OC(F)(F)F)cc3)c2)ccn1 | > 100 | 6.8 | 7.4 | 
13 | O=C(c1cc(Oc2cccc(NC(=S)Nc3ccc(Cl)c(C(F)(F)F)c3)c2)ccn1)N1CCCC1 | 40.2 | 12.1 | 22.4 | 
14 | O=C(NC1CCCCC1)c1cc(Oc2cccc(NC(=S)Nc3ccc(Cl)c(C(F)(F)F)c3)c2)ccn1 | 34.2 | 2.2 | 2.8 | Active
15 | O=C(NC1CC1)c1cc(Oc2cccc(NC(=S)Nc3cccc(C(F)(F)F)c3)c2)ccn1 | 34.8 | 22.1 | 20.2 | 
16 | CNC(=O)c1cc(Oc2cccc(NC(=S)Nc3cccc(C(F)(F)F)c3)c2)ccn1 | > 100 | 24.5 | 25.3 | 
17 | CNC(=O)c1cc(Oc2ccc(NC(=O)Nc3ccc(Cl)c(C(F)(F)F)c3)cc2)ccn1 [SORAFENIB] |  | 6.8 |  | Active
18 | CC(C)NC(=O)c1cc(Oc2cccc(NC(=S)Nc3ccc(Cl)cc3)c2)ccn1 | 87.5 | 21.2 | 22.1 | 
19 | O=C(c1cc(Oc2cccc(NC(=S)Nc3cccc(C(F)(F)F)c3)c2)ccn1)N1CCCC1 | 35.4 | 27 | 19.2 | 
20 | O=C(NCc1ccccc1)c1cc(Oc2cccc(NC(=S)Nc3cccc(C(F)(F)F)c3)c2)ccn1 | 75 | 11 | 7.5 | 
21 | CCNC(=O)c1cc(Oc2cccc(NC(=S)Nc3ccc(F)c(F)c3)c2)ccn1 | > 100 | 26.3 | 30.3 | 
22 | CNC(=O)c1cc(Oc2cccc(NC(=S)Nc3ccc(OC(F)(F)F)cc3)c2)ccn1 | > 100 | 34.7 | 33.8 | 
23 | O=C(NCc1ccccc1)c1cc(Oc2cccc(NC(=S)Nc3ccc(Cl)cc3)c2)ccn1 | > 100 | 15.8 | 16.5 | 
24 | CNC(=O)c1cc(Oc2cccc(NC(=S)Nc3ccc(Cl)cc3Cl)c2)ccn1 | > 100 | 37.8 | 41.2 | 
